Activity calls are given as the source filed them. No cut-off for these calls is given here.
Legend:
A549 [1] = experiment: Inhibition of TNFalpha-induced IKKbeta-mediated NF-kappaB activity in human A549 cells at 10 uM after 2 hrs followed by TNFalpha addition for 7 hrs by ONE-Glo Luciferase reporter based luminescence assay; type: cell-based
Method in brief: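 A549 luciferase cells grown 5 passages without TNFα then 2 passages with or without 5 ng/mL TNFα; 50,000 per well overnight; 10 µM compound 2 h; then 20 ng/mL TNFα 7 h; PrestoBlue 10 min (560ex/590em) viability; ONE-Glo 10 min, luminescence 1000 ms.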

A2780 = experiment: Cytotoxicity against human A2780 cells assessed as cell growth inhibition after 3 days by presto blue dye based plate reader method; type: functional; details: A2780, 72 h
Method in brief: (§1)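 Cells in DMEM high glucose/10% FBS (A2780 in RPMI/10% FBS), 4,000 per well, overnight, then 40 to 0.039 µM or vehicle, 24, 48, 72 h at 37°C, 5% CO2; PrestoBlue 15 min, fluorescence 560ex/590em; growth as 100×[(T−Tz)/(C−Tz)] per NCI algorithm.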

[2] = Cytotoxicity against human MIAPaCa2 cells assessed as cell growth inhibition after 3 days by presto blue dye based plate reader method; type: functional; details: MIA PaCa-2, 72 h; method in brief: as §1
A549 [3] = experiment: Inhibition of TNFalpha-induced IKKbeta-mediated NF-kappaB activity in human A549 cells at 10 uM after 2 hrs followed by TNFalpha addition for 7 hrs by ONE-Glo Luciferase reporter based luminescence assay
HeLa [4] = experiment: Cytotoxicity against human HeLa cells expressing GFP assessed as cell growth inhibition after 3 days by presto blue dye based plate reader method; type: functional; details: 72 h; method in brief: as §1
SW480 = experiment: Cytotoxicity against human SW480 cells assessed as cell growth inhibition after 3 days by presto blue dye based plate reader method; type: functional; details: SW480, 72 h
serum albumin [5] = target: T1, serum albumin (Homo sapiens, UniProt P02768); experiment: Binding affinity to human serum albumin assessed as half life by MS analysis; type: ADME
serum albumin [6] = target: T1, serum albumin; experiment: Binding affinity to human serum albumin assessed as half life by HPLC analysis; type: ADME
[7] = target: T2, Inhibitor of nuclear factor kappa-B kinase subunit beta (Homo sapiens) (UniProt O14920); experiment: Inhibition of IKKbeta in human MIAPaCa2 cells assessed as reduction in IkappaBalpha phosphorylation at 10 to 20 uM by Western blot analysis; type: cell-based; details: MIA PaCa-2
T2 sequence (whole entry): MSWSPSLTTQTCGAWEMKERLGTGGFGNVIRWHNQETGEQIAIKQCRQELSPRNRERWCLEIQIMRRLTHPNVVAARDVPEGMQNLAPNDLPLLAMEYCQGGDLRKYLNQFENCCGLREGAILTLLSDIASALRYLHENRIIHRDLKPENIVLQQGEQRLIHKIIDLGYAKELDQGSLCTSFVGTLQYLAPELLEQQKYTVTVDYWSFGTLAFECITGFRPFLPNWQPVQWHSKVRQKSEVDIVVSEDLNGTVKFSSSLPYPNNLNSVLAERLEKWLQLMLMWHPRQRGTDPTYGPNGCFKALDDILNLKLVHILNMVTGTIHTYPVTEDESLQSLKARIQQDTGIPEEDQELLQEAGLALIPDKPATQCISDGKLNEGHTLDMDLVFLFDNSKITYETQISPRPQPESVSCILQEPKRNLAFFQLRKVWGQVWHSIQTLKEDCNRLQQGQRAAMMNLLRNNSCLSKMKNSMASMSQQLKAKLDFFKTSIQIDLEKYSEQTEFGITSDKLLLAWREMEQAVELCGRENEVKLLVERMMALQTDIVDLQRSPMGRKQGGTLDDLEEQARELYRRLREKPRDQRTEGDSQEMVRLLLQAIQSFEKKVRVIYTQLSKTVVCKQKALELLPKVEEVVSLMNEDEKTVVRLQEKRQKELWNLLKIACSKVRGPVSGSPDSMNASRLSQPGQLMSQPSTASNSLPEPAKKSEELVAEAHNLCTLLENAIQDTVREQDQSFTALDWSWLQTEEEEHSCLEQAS

MDA-MB-231 [8] = experiment: Cytotoxicity against human MDA-MB-231 cells assessed as cell growth inhibition at 0.039 to 40 uM by presto blue dye based plate reader method; type: functional
[9] = target: T2, Inhibitor of nuclear factor kappa-B kinase subunit beta (Homo sapiens); experiment: Inhibition of IKKbeta in human MDA-MB-231 cells assessed as reduction in IkappaBalpha phosphorylation by Western blot analysis; type: cell-based
Method in brief: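 MDA-MB-231 cytoplasmic fractions: swelling 30 min on ice in HEPES/KCl/EDTA/DTT buffer with inhibitors, 1.25% NP-40, centrifuged; lysates on 4-20% gels, PVDF, anti-phospho-IκBα and anti-IκBα, tubulin or GAPDH loading control, ECL detection.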

HeLa [10] = experiment: Anticlonogenic activity against human HeLa cells assessed as inhibition of colony formation after 2 to 7 days by crystal violet staining; type: functional, cell-based
Method in brief: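 HeLa cells seeded at 500-1000 per well, grown 24 h, drug-treated 48 h at 37°C (DMSO control), then fresh medium for 7 days; methanol fixed 15 min, 0.1% crystal violet 30 min at room temperature, colonies over 50 cells counted.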

HeLa [11] = experiment: Induction of apoptosis in human HeLa cells assessed as PARP cleavage after 24 to 48 hrs by Western blot analysis; type: functional, cell-based
Method in brief: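 Cells collected with media and trypsinized pellet combined, lysed in RIPA buffer (pH 8.0), 4-20% SDS-PAGE, Western blot with anti-PARP to detect cleavage; HeLa timepoint 48 h.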

MDA-MB-231 [12] = experiment: Cytotoxicity against human MDA-MB-231 cells assessed as cell growth inhibition after 3 days by presto blue dye based plate reader method; type: functional; method in brief: as §1
[13] = target: T2, Inhibitor of nuclear factor kappa-B kinase subunit beta (Homo sapiens); experiment: Covalent inhibition of IKKbeta (unknown origin) at 10 uM after 1 hr by rhodamine azide dye based SDS-PAGE method
Method in brief: (§2)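 Purified IKKβ or p65 (250 ng in 200 µL) incubated 1 h with 10 µM alkyne probe; click reaction 1 h with 0.1 mM 5-TAMRA azide, 1 mM TCEP, 1 mM CuSO4, 0.1 mM TBTA; methanol precipitation, pellet in SDS buffer, 4-20% SDS-PAGE, fluorescence gel scanning.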

Homo sapiens = organism: Homo sapiens; experiment: Covalent inhibition of C-terminus truncated NF-kappaB p65 L15V/P180S/F309S/A439V/V462M mutant (unknown origin) at 10 uM after 1 hr by rhodamine azide dye based SDS-PAGE method; method in brief: as §2

T1 sequence (P02768 whole entry): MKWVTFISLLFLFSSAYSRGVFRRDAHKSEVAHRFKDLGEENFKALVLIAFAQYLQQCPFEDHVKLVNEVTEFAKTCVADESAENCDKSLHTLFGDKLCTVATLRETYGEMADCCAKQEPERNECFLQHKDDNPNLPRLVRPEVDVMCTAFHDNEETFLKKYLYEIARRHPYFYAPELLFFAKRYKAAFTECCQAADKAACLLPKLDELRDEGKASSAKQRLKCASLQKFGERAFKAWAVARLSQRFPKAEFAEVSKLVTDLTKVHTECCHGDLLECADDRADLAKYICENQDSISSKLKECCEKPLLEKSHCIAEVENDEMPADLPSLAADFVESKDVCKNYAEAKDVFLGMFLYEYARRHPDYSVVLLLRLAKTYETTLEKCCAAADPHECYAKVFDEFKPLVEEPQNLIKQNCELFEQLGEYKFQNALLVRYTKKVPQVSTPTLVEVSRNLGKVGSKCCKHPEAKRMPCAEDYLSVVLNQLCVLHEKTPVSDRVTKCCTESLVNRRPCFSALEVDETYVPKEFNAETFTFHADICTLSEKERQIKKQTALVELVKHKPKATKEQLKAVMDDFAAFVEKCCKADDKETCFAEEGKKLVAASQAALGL

C=C1CC(c2ccnc3ccccc23)OC1=O (stereo not drawn)
inhibition (A549 [1]): inactive

C=C1CC(c2cccc(Br)n2)OC1=O (stereo not drawn)
inhibition (A549 [1]): 50%

C=C1CC2(OC1=O)C(=O)Nc1c([N+](=O)[O-])cc(Br)cc12 (stereo not drawn)
EC50 (A2780): 2 µM

C=C1CC(c2cccc(OC)c2)OC1=O (stereo not drawn)
inhibition (A549 [1]): 25%

C=C1C(=O)O[C@@H]2C3O[C@]3(C)CC/C=C(\C)CC[C@@H]12 (stereo partly drawn)
IC50 [2]: 9.8 µM
inhibition (A549 [3]): > 95%
IC50 (HeLa [4]): 5.7 µM
IC50 (SW480): 15.3 µM
half-life (serum albumin [5]): 37 min
half-life (serum albumin [6]): 66 min
EC50 (A2780): 12.9 µM

C=C1CC(c2cccc(OCc3ccccc3)c2)OC1=O (stereo not drawn)
inhibition (A549 [1]): 25%

CC1CC2(OC1=O)C(=O)Nc1ccccc12 (stereo not drawn)
inhibition (A549 [3]): 5%
inhibition [7]: inactive
growth inhibition (GI) (MDA-MB-231 [8]): inactive
inhibition [9]: inactive
inhibition (HeLa [10]): inactive
Activity (HeLa [11]): inactive
growth inhibition (GI) (MDA-MB-231 [12]): inactive

C=C1CC2(OC1=O)C(=O)Nc1ccc(I)cc12 (stereo not drawn)
EC50 (A2780): 2.2 µM

C=C1CC(c2ccc(OC)c(OC)c2)OC1=O (stereo not drawn)
inhibition (A549 [1]): 25%

CCC(=O)N1CCC[C@@H](n2nc(-c3ccc(Oc4ccccc4)cc3)c3c(N)ncnc32)C1
IC50 [2]: 8.2 µM
IC50 (HeLa [4]): 15.1 µM
IC50 (SW480): 13.4 µM
EC50 (A2780): 15.2 µM

C=C1C(=O)OC2(C(=O)Nc3ccccc32)C1c1ccccc1 (stereo not drawn)
EC50 (A2780): 3.8 µM

C=C1CC(c2cccc(C(F)(F)F)c2)OC1=O (stereo not drawn)
inhibition (A549 [1]): 25%

C=C1CC2(OC1=O)C(=O)N(Cc1ccccc1)c1ccccc12 (stereo not drawn)
EC50 (A2780): 2.7 µM

NC(=O)Nc1sc(-c2ccc(F)cc2)cc1C(N)=O
growth inhibition (GI) (MDA-MB-231 [12]): Active

C=C1CC(c2ccccn2)OC1=O (stereo not drawn)
inhibition (A549 [1]): < 25%

C=C1CC(c2ccc(C3CC(=C)C(=O)O3)cc2)OC1=O (stereo not drawn)
inhibition (A549 [1]): Active

Cc1ccc(C)c2c1NC(=O)C21CC(C)C(=O)O1 (stereo not drawn)
IC50 [2]: > 100 µM
IC50 (HeLa [4]): > 100 µM
IC50 (SW480): > 100 µM
EC50 (A2780): > 100 µM

C=C1CC(c2ccc(F)cc2)OC1=O (stereo not drawn)
inhibition (A549 [1]): 25%

N#Cc1c(C2CCNCC2)cc(-c2c(O)cccc2OCC2CC2)nc1N
growth inhibition (GI) (MDA-MB-231 [12]): Active

C/C1=C\CC[C@@]2(C)O[C@H]2[C@H]2OC(=O)C(C)[C@@H]2CC1 (stereo partly drawn)
IC50 [2]: 84.3 µM
inhibition (A549 [3]): 20%
IC50 (HeLa [4]): 66.1 µM
IC50 (SW480): > 100 µM
EC50 (A2780): > 100 µM

C=C1CC(c2ccc3ccccc3c2)OC1=O (stereo not drawn)
inhibition (A549 [1]): 50%

C=C1CC(c2c(OC)ccc3ccccc23)OC1=O (stereo not drawn)
inhibition (A549 [1]): Active

O=C(Nc1ccc(Br)cc1)Nc1ccc2nc(-c3ccco3)c(-c3ccco3)nc2c1
growth inhibition (GI) (MDA-MB-231 [12]): Active

C=CC(=O)N1CCC[C@@H](n2nc(-c3ccc(Oc4ccccc4)cc3)c3c(N)ncnc32)C1 [IBRUTINIB]
IC50 [2]: 16.6 µM
IC50 (HeLa [4]): 16.8 µM
IC50 (SW480): 25.6 µM
EC50 (A2780): 20.1 µM

C=C1CC(c2c(OCc3ccccc3)ccc3ccccc23)OC1=O (stereo not drawn)
inhibition (A549 [1]): < 25%

C=C1CC(c2cccc3ccccc23)OC1=O (stereo not drawn)
inhibition (A549 [1]): 50%

C=C1CC(c2ccc(OCc3ccccc3)cc2)OC1=O (stereo not drawn)
inhibition (A549 [1]): 25%

C=C1CC2(OC1=O)C(=O)N(C)c1ccccc12 (stereo not drawn)
EC50 (A2780): 3.9 µM

C=C1CC(c2ccc(OC)c(OCc3ccccc3)c2)OC1=O (stereo not drawn)
inhibition (A549 [1]): 25%

C=C(CC1(O)C(=O)Nc2ccccc21)C(=O)OC (stereo not drawn)
inhibition (A549 [3]): Active
inhibition [9]: Active

C=C1CC2(OC1=O)C(=O)Nc1ccc(OC)cc12 (stereo not drawn)
EC50 (A2780): 3.1 µM

C=C1CC(c2ccc(OC)cc2)OC1=O (stereo not drawn)
inhibition (A549 [1]): 25%

C#CCCN1C(=O)C2(CC(=C)C(=O)O2)c2ccccc21 (stereo not drawn)
inhibition [13]: Active
inhibition (Homo sapiens): Active
inhibition (A549 [1]): 75%
EC50 (A2780): 5.5 µM

C=C1CC(c2ccccc2)OC1=O (stereo not drawn)
inhibition (A549 [1]): 25%

From ChEMBL document CHEMBL3822425, “Isatin Derived Spirocyclic Analogues with α-Methylene-γ-butyrolactone as Anticancer Agents: A Structure-Activity Relationship Study” (J Med Chem, 2016)
